According to ChEMBL document CHEMBL1128576, “Time-resolved ligand exchange reactions: kinetic models for competitive inhibitors with recombinant human renin” (J Med Chem, 1995):

Legend:
Renin (Homo sapiens) [1] = target: T1, Renin (Homo sapiens) (UniProt P00797); assay: (§1) Component […] rate constant by the compound against Renin was determined
T1 sequence (whole entry): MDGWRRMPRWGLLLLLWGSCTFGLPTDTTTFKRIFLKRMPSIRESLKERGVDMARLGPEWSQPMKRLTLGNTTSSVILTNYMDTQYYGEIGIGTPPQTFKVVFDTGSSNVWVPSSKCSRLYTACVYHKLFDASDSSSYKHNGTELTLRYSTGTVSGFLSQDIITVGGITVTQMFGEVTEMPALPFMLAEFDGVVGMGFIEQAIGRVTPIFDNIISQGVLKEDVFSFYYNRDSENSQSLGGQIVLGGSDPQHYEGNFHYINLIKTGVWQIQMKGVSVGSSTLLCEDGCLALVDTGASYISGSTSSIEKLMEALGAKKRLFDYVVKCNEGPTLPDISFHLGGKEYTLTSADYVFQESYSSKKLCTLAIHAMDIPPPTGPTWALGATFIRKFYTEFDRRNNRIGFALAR

[2] = Half life period of the compound.; type: ADME
In short: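 Half-life was calculated as ln2/koff (first-order decay). koff came from paired fluorescent-probe ligand exchange with recombinant human renin: 5.0×10^-8 M renin, 5.0×10^-7 M probe, pH 7.4 HEPES/octyl glucoside buffer, 37 °C, 5-min preincubation. The two curves were fitted simultaneously, with the probe rate constants held fixed.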

Renin (Homo sapiens) [3] = target: T1, Renin (Homo sapiens); assay: as §1; design: unit not given here

Compound | k on (Renin (Homo sapiens) [1]) [M⁻¹ s⁻¹] | half-life [2] [min] | Koff (Renin (Homo sapiens) [3])
CC(C)C[C@H](O)[C@H](O)[C@H](CC1CCCCC1)NC(=O)[C@@H](CC(=O)N(CC(=O)N(C)CCc1ccccn1)CC1(C)CCCCC1)Cc1csc(N)n1 | 1.22e+07 | 20.3 | 0.000569
CC(C)C[C@H](O)[C@H](O)[C@H](CC1CCCCC1)NC(=O)[C@@H](CC(=O)N(CC(=O)N(C)CCc1ccccn1)[C@@H](C)c1ccccc1)Cc1csc(N)n1 | 6.68e+06 | 8.6 | 0.00135
CC(C)C[C@H](O)[C@H](O)[C@H](CC1CCCCC1)NC(=O)[C@@H](CC(=O)N(CC(=O)N(C)CCc1ccccn1)CC1CCCCCC1)Cc1csc(N)n1 | 8.63e+06 | 49.4 | 0.000234
CC(C)C[C@H](O)[C@H](O)[C@H](CC1CCCCC1)NC(=O)[C@@H](CC(=O)N(CC(=O)N(C)CCC(=O)N1CCOCC1)[C@@H](C)c1ccccc1)Cc1csc(N)n1 | 2e+06 | 8.9 | 0.0013
CC(C)C[C@H](O)[C@H](O)[C@H](CC1CCCCC1)NC(=O)[C@@H](CC(=O)N(CC(=O)N(C)CCc1ccccn1)CC1CCCCC1)Cc1csc(N)n1 | 5.93e+06 | 41.3 | 0.00028
CC(C)C[C@H](O)[C@H](O)[C@H](CC1CCCCC1)NC(=O)[C@@H](CC(=O)N(CC(=O)N(C)CCN(C)C(=O)N1CCOCC1)[C@@H](C)c1ccccc1)Cc1csc(N)n1 | 5.43e+06 | 8.7 | 0.00133
COC1(CN(CC(=O)N(C)CCc2ccccn2)C(=O)C[C@@H](Cc2csc(N)n2)C(=O)N[C@@H](CC2CCCCC2)[C@@H](O)[C@@H](O)CC(C)C)CCCCC1 | 2.28e+06 | 6.6 | 0.00175
CC(C)C[C@H](O)[C@H](O)[C@H](CC1CCCCC1)NC(=O)[C@@H](CC(=O)N(CC(=O)N(C)CCN1CCOCC1)[C@@H](C)c1ccccc1)Cc1csc(N)n1 | 2.07e+06 | 2.4 | 0.00481
